Only some compounds are listed: those with a hit (about 4.5% of all), similar ones and a draw of the others.
PERK inhibitor: inhibitors of human PERK kinase | CHO PERK-DD fusion, SEAP luminescence translation reporter | 220,000 tested, 0.17% active | inhibition, % at 5.6 µM | Q9NZJ5;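 active means inhibition above the mean inhibition of all tested compounds plus 3 SD, set separately per screening campaign, cut at about 2.9% in these data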;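 further: PERK kinase domain activated by AP20187 dimerizer at 100 nM; 0% = DMSO with dimerizer and 100% = rapamycin at 8.4 µM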
AHR act: human AHR activation; P35869; AHR-responsive luciferase reporter cells, luminescence; activation, % at 5 µM; 320,000 tested, 2.5% active; AID 2796; in the data active means activation above about 47%;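 further: 0% = vehicle wells and 100% = reference agonist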
Target sequence (P35869 whole entry, looked up): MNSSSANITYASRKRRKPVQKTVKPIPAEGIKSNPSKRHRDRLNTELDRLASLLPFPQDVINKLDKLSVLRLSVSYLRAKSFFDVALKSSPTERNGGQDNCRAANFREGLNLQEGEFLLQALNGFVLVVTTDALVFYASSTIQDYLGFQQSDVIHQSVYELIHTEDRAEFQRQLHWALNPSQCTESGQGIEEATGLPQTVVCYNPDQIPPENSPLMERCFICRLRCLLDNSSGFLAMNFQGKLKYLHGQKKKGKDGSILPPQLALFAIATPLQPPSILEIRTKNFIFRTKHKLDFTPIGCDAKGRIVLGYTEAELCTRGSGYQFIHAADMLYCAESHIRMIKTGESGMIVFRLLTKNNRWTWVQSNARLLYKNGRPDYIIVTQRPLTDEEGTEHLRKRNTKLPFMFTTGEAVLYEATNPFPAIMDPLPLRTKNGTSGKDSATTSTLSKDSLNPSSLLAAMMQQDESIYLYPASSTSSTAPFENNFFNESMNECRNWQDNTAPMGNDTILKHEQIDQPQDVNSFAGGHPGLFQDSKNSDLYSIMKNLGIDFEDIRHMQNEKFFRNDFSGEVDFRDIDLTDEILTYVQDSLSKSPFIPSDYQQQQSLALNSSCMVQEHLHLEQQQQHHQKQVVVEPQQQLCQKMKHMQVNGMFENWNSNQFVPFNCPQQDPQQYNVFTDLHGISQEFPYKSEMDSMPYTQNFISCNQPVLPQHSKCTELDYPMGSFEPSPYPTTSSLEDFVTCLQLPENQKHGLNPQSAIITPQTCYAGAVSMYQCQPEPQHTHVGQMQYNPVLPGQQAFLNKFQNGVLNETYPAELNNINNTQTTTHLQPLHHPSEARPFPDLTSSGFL
Mdm2 ligase inh: blocks human Mdm2 ubiquitin ligase activity | Q00987 | cell-based MDM2 ubiquitination luciferase reporter, 2 h; 0 = plate control, 100 = twice control, blank-subtracted | signal enhancement, % at 5 µM | 210,000 tested, 0.11% active;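 active means signal enhancement of 30% or more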;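 further: luminescence tracks abundance of the self-degrading MDM2-luciferase fusion protein; higher signal means inhibition of MDM2 E3 ligase activity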
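Material: Stable MDM2–luciferase fusion reporter cells | Amount: 2000 cells seeded into each well | Dosing: One concentration, 5 µM, with 0.2% DMSO | Incubation: 4 h cell settling then 2 h compound exposure, 37 °C | Measured by: Luciferase luminescence | Read-out basis: % enhancement relative to plate controls after blank subtraction | Benchmarks: Control and blank well means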
NF-kB neuron act: raises NF-kB expression in human neuronal cells; NF-kB reporter expression; hits give high values; AID 1239; fold change at 12.5 µM; 190,000 tested, 1.6% active; in the data active means fold change above about 3.3
STAT1 activator: activators of IFN-gamma induced STAT1 signaling; NIH 3T3 STAT1-luciferase reporter, luminescence; 100% = IFN-gamma alone, no compound; activation (% of control), % at 5.5 µM; 200,000 tested, 2.6% active; AID 932;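 active means activation above the screen-wide mean activation plus 3 SD, cut at about 130% in these data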;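 further: raw ratio to IFN-gamma control signal so 100% means no change and 0% no light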
APP 5'UTR act: APP 5'UTR luciferase reporter activation. SH-SY5Y APP 5'UTR luciferase reporter, luminescence; zero percent = DMSO vehicle wells. activation, % at 2 µM. 190,000 tested, 1% active. AID 1276;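 active means activation above a set limit, based on mean plus 3 SD of controls, cut at about 140% in these data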
Starred values were filed as active, the others as inactive; . = not tested or not shown.

SMILES	PERK inhibitor	AHR act	Mdm2 ligase inh	NF-kB neuron act	STAT1 activator	APP 5'UTR act
O=c1cc(/C=C/c2c(F)cccc2Cl)[nH]c2ccccc12	1	61*	-9	1.2	91	49
COc1ccc(-c2nc(C)c(C(C)=O)n2O)cc1OC	1	48*	6	1	101	25
CCOc1ccc2nc(NC3=NC(C)(C)C=C(C)N3)nc(C)c2c1	-2	41	-4	0.98	89	.
CC(=O)c1cnc2c(-c3ccccc3)cnn2c1C	0	26	-9	1.3	121	13
O=C(O)C1CCCCN1C(=O)c1cc2c(s1)CCCCC2 (stereo unspecified)	.	-1	.	.	.	.
CC(C)(C)n1cnc2cc(NC(=O)c3cccs3)ccc21	0	16	-8	4*	142*	54
CC(C)c1ccc(NC(=O)Nc2cc3sccc3n2C)cc1	1	48*	-18	0.92	103	-4
O=C(CCc1nnc(C2(c3ccc(Cl)cc3)CCC2)o1)NCCCn1cccn1	1	-1	17	1.3	109	19
CCOC(=O)/C(=N/Nc1ccc(OC)cc1)Sc1nnc(CCc2ccccc2)n1-c1ccccc1	-1	1	8	1.2	105	-20
O=C(NCC1CCN(Cc2ccc(F)cc2)CC1)Nc1cc(F)ccc1F	.	2	.	.	.	.
Cc1ccc(C(=O)N/N=C/c2ccc(OC(=O)c3ccccc3Cl)cc2)cn1	.	9	.	.	.	.
CCN1/C(=C/c2ccc3cccc(C)c3[n+]2CC)Sc2ccccc21	0	-10	-37	5*	84	-31
Cc1ccc(NC(=O)c2ccc([N+](=O)[O-])o2)c(C)c1	0	-2	-54	2	108	7
Cc1ccc(N2C(=O)C(NC(=O)c3ccccc3)(C(F)(F)F)C3=C2CC(C)(C)CC3=O)cc1 (stereo unspecified)	0	-1	-3	14*	99	-11
Cc1c(C(=O)Nc2cccc([N+](=O)[O-])c2)sc2ncn(CC(=O)N3CCOCC3)c(=O)c12	.	-2	.	.	.	.
O=C(Nc1cnn(Cc2ccc(F)cc2)c1)c1noc2c1CCCC2	-1	34	-9	1.6	129*	59
O=C(NCc1cccs1)C1CCCN1C(=O)Nc1ccc(F)cc1 (stereo unspecified)	1	1	.	.	.	.
CCOc1ccc(-c2noc(-c3ccncc3)n2)cc1OCC	0	6	9	0.8	108	-10
Cc1cc2ncn(-c3ncccc3[N+](=O)[O-])c2cc1C	.	48*	.	.	.	.
O=C(CCS(=O)(=O)c1ccccc1)Nc1cccc(-c2nc3ccccc3s2)c1	-1	68*	-6	3.7*	114	111
Cc1cc(Br)c(NC(=O)c2c(-c3c(Cl)cccc3Cl)noc2C)c(Br)c1	1	5	-5	.	.	.
O=C(C1=NN[C@@H]2C(=O)N(Cc3ccccc3)C(=O)[C@H]12)c1ccc([N+](=O)[O-])cc1	-1	1	-5	.	.	.
Cc1ccc2cc([N+](=O)[O-])ccc2n1	2	-1	-4	.	.	.
CC(/C=C/c1ccccc1)=N/O	1	3	-8	1.2	107	13
Cc1[nH]n(C(N)=S)c(=O)c1N=Nc1cc(-c2ccc(Br)cc2)[nH]n1	0	55*	-25	1.1	106	3
SMILES	PERK inhibitor	AHR act	Mdm2 ligase inh	NF-kB neuron act	STAT1 activator	APP 5'UTR act
CC(C)(C)/C(COc1ccccc1[N+](=O)[O-])=N/O	1	2	-9	1.2	97	-4
COc1cccc(NC(=O)CN(C)C(=O)/C=C/c2ccc3ccccc3n2)c1	.	23	.	.	.	.
COc1cccc(N2CCN(c3ccc([N+](=O)[O-])cn3)CC2)c1	.	-5	.	.	.	.
Brc1ccc(/C=N/Nc2ccc3ccccc3n2)cc1	1	69*	-17	3.3	126	30
COc1cccc(-c2nc(-c3ccc4c(c3)NC(=O)CO4)cs2)c1	1	-3	-13	1.6	142*	52
CS(=O)(=O)N1CCC(C(=O)Nc2cccc([N+](=O)[O-])c2)CC1	-1	3	-18	1.5	101	2
COc1ccc(-n2nnc3c(SC(C(C)=O)C(=O)N(C)C)ncnc32)cc1 (stereo unspecified)	.	66*	.	.	.	.
O=S(=O)(Nn1c(O)c(C=C2N=c3ccccc3=N2)sc1=S)c1ccccc1	0	22	-10	.	.	.
Clc1ccc(-c2nnc(COc3ncnc4sccc34)o2)cc1	0	4	-2	1.3	102	8
Cc1csc(Nc2ccc(Cl)cc2)n1	0	0	-9	2.3	138*	47
O=C(Nc1cccc(-c2cnc3ccccc3n2)c1)c1cccc(NC(=O)c2ccco2)c1	-2	16	.	0.42	112	-1
Cc1cccc(NC(=O)c2cnc3sccn3c2=O)c1C	0	.	-12	2.5	136*	49
CC(C)CN(CC(C)C)S(=O)(=O)N1CCC(C(=O)NCc2ccc3c(c2)OCO3)CC1	1	-1	-24	0.99	93	4
NC(=O)C1CCN(C(=O)c2cc(Cl)c3c(c2)OCCO3)CC1	.	-2	.	.	.	.
CS(=O)(=O)c1ccc(C(=O)OCC(=O)c2ccc(Cl)s2)cc1	.	-2	.	.	.	.
Cc1ccc(NC(=O)CC(C)CC(=O)NCc2ccccc2)cc1Cl (stereo unspecified)	.	1	.	.	.	.
Cc1cccc(NC(=O)Nc2ccc(C)c(C)c2)n1	-1	43	-23	2.1	129*	2
CC(=O)c1c(C)[nH]c(C(=O)NCc2ccccc2Cl)c1C	-1	-5	-5	1	101	5
Cc1cc(OCC(=O)Nc2cccnc2)c2c(C)c(C)c(=O)oc2c1	.	78*	.	.	.	.
Cc1ccc(Nc2nc(-c3cccs3)cs2)nc1	1	23	-66	4.9*	40	172*
NC(=O)c1c(NC(=O)CN2CCN(S(=O)(=O)c3ccccc3)CC2)sc2c1CCC2	.	-6	.	.	.	.
CC(C)c1ccc(CNc2ccc([N+](=O)[O-])cn2)cc1	1	3	-2	2.3	138*	74
Cc1ccc(C2=Nc3ccccc3N=C(C(Cl)Cl)C2)cc1	0	22	-47	4*	91	109
NC(=O)CSc1nnc(COc2ccccc2)n1Cc1ccco1	0	1	5	1	101	12
Cc1c(/C=N\NC(=O)C2COc3ccccc3O2)c2ccccc2n1C (stereo unspecified)	0	51*	-10	3.2	95	-91
SMILES	PERK inhibitor	AHR act	Mdm2 ligase inh	NF-kB neuron act	STAT1 activator	APP 5'UTR act
CC(C)CC(=O)Nc1ccc(-c2nnn(CC(=O)NCc3ccco3)n2)cc1	0	6	-14	1.7	129*	64
CCc1cc(=O)oc2cc(C)cc(OCC(=O)NCc3cccnc3)c12	.	49*	.	.	.	.
CCOC(=O)N1CCN(S(=O)(=O)c2ccc(C(=O)NNc3nc4c(C)cc(C)cc4s3)cc2)CC1	0	47*	.	1.3	111	21
CCOC(=O)c1sc(-c2ccccc2)nc1C	2	-3	-5	1.4	135*	41
CCC(=O)Nc1cccc(-c2cn3ccsc3n2)c1	-2	54*	-26	1.3	104	6
COc1cccc2c1nc(C)c1cc(C)oc12	1	62*	7	1.6	111	3
Cc1cc2nc(-c3cccnc3SCC(=O)NC(C)C)[nH]c2cc1C	0	54*	-20	1.2	126	63
COc1ccc(C(=O)CC(=O)C(=O)Nc2cc(Cl)c(OC)cc2OC)cc1	0	77*	-5	0.88	95	7
N#Cc1c(NC(=O)c2ccccc2)sc2c1CCCCC2	-1	10	.	3.8*	136*	198*
COCCn1c(C)cc(C(=O)COC(=O)c2ccc(S(=O)(=O)N(C)C)cc2)c1C	.	0	.	.	.	.

High-throughput results as filed in PubChem BioAssay.
